Our source for the Ki and Kd values is ChEMBL document CHEMBL1127544, “A new series of photoactivatable and iodinatable linear vasopressin antagonists” (J Med Chem, 1994).

For assay [1], the target named is T1, Vasopressin V1a receptor (Rattus norvegicus, UniProt P30560). Nature of the assay: Inhibition constant for V1a receptor of rat liver membrane. An outline of the steps: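 Competition binding on rat liver membranes (male rat), 5 or 10 μg/assay, 45 min at 30 °C in the dark. Unlabeled peptide 10^-11 to 10^-7 or 10^-6 M against 60 pM [125I]Phaa-D-Tyr(Me)-Phe-Gln-Asn-Arg-Pro-Arg-Tyr-NH2. Nonspecific binding with 1 μM vasopressin. Separation by GF/C filtration. Ki = IC50 × Kd/(Kd + [tracer]), tracer Kd 0.06 nM. Triplicates.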

For assay [2], the target named is T1, Vasopressin V1a receptor. Kind of assay: Tested for dissociation constant at V1a receptor of rat liver membrane. An outline of the steps:
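Saturation binding of the 125I-labeled azido analogues on rat liver membranes (5 μg), rising labeled-ligand concentrations, run as the competition protocol (45 min, 30 °C, Tris-HCl pH 7.4, MgCl2, BSA, filtration). Nonspecific binding with 250-fold excess of the matching unlabeled analogue. Kd from Scatchard plot. Triplicate values, three independent experiments.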

The target of the next assay is T2, Oxytocin receptor (Rattus norvegicus, UniProt P70536).
T2 sequence (P70536 whole entry): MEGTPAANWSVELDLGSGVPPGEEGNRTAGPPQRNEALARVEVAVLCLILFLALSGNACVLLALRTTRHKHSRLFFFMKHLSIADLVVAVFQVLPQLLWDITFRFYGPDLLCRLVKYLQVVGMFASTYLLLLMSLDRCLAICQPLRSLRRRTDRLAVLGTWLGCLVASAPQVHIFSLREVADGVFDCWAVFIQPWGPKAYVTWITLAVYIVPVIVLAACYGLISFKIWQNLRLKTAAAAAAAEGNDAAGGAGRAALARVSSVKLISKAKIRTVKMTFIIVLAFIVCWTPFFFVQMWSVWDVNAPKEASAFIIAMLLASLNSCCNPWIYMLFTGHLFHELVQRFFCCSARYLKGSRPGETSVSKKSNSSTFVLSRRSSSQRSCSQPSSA
Kind of assay: Tested for inhibition constant at OT receptor of rat mammary glands. An outline of the steps: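 Rat mammary gland membranes (female rat), 2 or 5 μg/assay, 45 min at 30 °C in 50 mM Tris-HCl pH 7.4, 5 mM MgCl2, 1 mg/mL BSA. Competition against 60 pM [125I]d(CH2)5[Tyr(Me)2,Thr4,Orn8,Tyr-NH2 9]VT. Nonspecific binding with 1 μM oxytocin. Filtration over GF/C. Triplicate determinations.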

A further assay deals with Vasopressin V2 receptor (Rattus norvegicus, UniProt Q00788). Nature of the assay: Tested for inhibition constant at V2 receptor of rat kidney membrane. An outline of the steps:
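Rat renal medullary membranes (male rat, freshly prepared), 28.5 μg/assay, 45 min at 30 °C in 50 mM Tris-HCl pH 7.4, 5 mM MgCl2, 1 mg/mL BSA. Competition against 10^-9 M [3H]AVP. Nonspecific binding with 1 μM vasopressin. Filtration over GF/C. Triplicate determinations.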

In assay [3] the target is T1, Vasopressin V1a receptor. Kind of assay: Tested for inhibition constant determined from vasopressin induced inositol phosphates accumulation performed on WRK1 cell line of V1a receptor subtype. The class given is cell-based. An outline of the steps: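 WRK1 cells prelabeled 3 days with myo-[3H]inositol (2 μCi/mL), then serum-starved 30 min. Preincubated 15 min at 37 °C in PBS with 10 mM LiCl, 1 mg/mL BSA and analogue, then 3 nM AVP or vehicle for 6 min. Stopped with perchloric acid. Total inositol phosphates separated on Dowex. Ki act derived from the antagonism curves. At least three experiments in duplicate.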

The Ki is the dissociation constant of the complex between target and ligand, obtained from inhibition or displacement. One may read the Kd as the constant that tells how readily two partners part at equilibrium. The low end stands for tighter binding, the high end for weaker binding.

T1 sequence (P30560 whole entry): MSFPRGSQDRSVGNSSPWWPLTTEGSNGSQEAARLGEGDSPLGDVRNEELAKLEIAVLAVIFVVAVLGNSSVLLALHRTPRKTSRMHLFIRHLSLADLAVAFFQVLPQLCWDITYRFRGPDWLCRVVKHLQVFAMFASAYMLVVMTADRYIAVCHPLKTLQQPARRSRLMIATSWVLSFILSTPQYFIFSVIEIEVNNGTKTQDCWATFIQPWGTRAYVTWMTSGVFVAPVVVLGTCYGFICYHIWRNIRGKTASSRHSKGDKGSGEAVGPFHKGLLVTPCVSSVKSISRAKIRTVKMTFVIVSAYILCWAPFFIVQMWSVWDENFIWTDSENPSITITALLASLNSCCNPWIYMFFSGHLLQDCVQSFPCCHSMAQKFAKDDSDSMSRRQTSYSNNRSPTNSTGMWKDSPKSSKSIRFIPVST
Chain of Vasopressin V2 receptor (Q00788 whole entry): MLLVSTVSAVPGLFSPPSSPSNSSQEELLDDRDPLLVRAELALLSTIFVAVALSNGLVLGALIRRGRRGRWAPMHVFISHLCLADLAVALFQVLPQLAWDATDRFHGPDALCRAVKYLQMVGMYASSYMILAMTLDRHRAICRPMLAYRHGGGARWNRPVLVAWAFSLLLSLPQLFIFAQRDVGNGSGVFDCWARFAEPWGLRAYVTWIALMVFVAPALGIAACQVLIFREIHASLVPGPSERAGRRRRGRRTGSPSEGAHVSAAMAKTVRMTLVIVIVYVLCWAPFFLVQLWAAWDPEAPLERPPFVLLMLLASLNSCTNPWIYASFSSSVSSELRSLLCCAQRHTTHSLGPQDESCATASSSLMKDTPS

Regarding `COc1ccc(C[C@@H](NC(=O)c2ccc(N=[N+]=[N-])cc2)C(=O)N[C@@H](Cc2ccccc2)C(=O)N[C@@H](CCC(N)=O)C(=O)N[C@@H](CC(N)=O)C(=O)N[C@@H](CCCNC(=N)N)C(=O)N2CCC[C@H]2C(=O)N[C@@H](CCCNC(=N)N)C(=O)N[C@@H](Cc2ccc(O)cc2)C(N)=O)cc1`, the Ki on Vasopressin V1a receptor [1] worked out at 20 nM.
Same read-out and setting: to `COc1ccc(C[C@@H](NC(=O)c2cccc(N=[N+]=[N-])c2)C(=O)N[C@@H](Cc2ccccc2)C(=O)N[C@@H](CCC(N)=O)C(=O)N[C@@H](CC(N)=O)C(=O)N[C@@H](CCCN=C(N)N)C(=O)N2CCC[C@H]2C(=O)N[C@@H](CCCN=C(N)N)C(=O)N[C@@H](Cc2ccc(O)cc2)C(N)=O)cc1` belongs 17.8 nM.
The same measure, in the same setting: to `COc1ccc(C[C@@H](NC(=O)Cc2ccc(N=[N+]=[N-])cc2)C(=O)N[C@@H](Cc2ccccc2)C(=O)N[C@@H](CCC(N)=O)C(=O)N[C@@H](CC(N)=O)C(=O)N[C@@H](CCCNC(=N)N)C(=O)N2CCC[C@H]2C(=O)N[C@@H](CCCNC(=N)N)C(=O)N[C@@H](Cc2ccc(O)cc2)C(N)=O)cc1` (stereo in doubt; 13) belongs 0.12 nM; to `COc1ccc(C[C@@H](NC(=O)Cc2cccc(N=[N+]=[N-])c2)C(=O)N[C@@H](Cc2ccccc2)C(=O)N[C@@H](CCC(N)=O)C(=O)N[C@@H](CC(N)=O)C(=O)N[C@@H](CCCNC(=N)N)C(=O)N2CCC[C@H]2C(=O)N[C@@H](CCCNC(=N)N)C(=O)N[C@@H](Cc2ccc(O)cc2)C(N)=O)cc1` (stereo in doubt; 14), 0.31 nM; to `COc1ccc(C[C@@H](NC(=O)CCc2ccc(N=[N+]=[N-])cc2)C(=O)N[C@@H](Cc2ccccc2)C(=O)N[C@@H](CCC(N)=O)C(=O)N[C@@H](CC(N)=O)C(=O)N[C@@H](CCCN=C(N)N)C(=O)N2CCC[C@H]2C(=O)N[C@@H](CCCN=C(N)N)C(=O)N[C@@H](Cc2ccc(O)cc2)C(N)=O)cc1` (stereo in doubt; 15), 0.2 nM.
The same measure, in the same setting: then `COc1ccc(C[C@@H](NC(=O)CCc2cccc(N=[N+]=[N-])c2)C(=O)N[C@@H](Cc2ccccc2)C(=O)N[C@@H](CCC(N)=O)C(=O)N[C@@H](CC(N)=O)C(=O)N[C@@H](CCCNC(=N)N)C(=O)N2CCC[C@H]2C(=O)N[C@@H](CCCNC(=N)N)C(=O)N[C@@H](Cc2ccc(O)cc2)C(N)=O)cc1` (stereo in doubt; 16), with 0.16 nM.
Consider `COc1ccc(C[C@@H](NC(=O)CCCc2ccc(N=[N+]=[N-])cc2)C(=O)N[C@@H](Cc2ccccc2)C(=O)N[C@@H](CCC(N)=O)C(=O)N[C@@H](CC(N)=O)C(=O)N[C@@H](CCCN=C(N)N)C(=O)N2CCC[C@H]2C(=O)N[C@@H](CCCN=C(N)N)C(=O)N[C@@H](Cc2ccc(O)cc2)C(N)=O)cc1` (stereo in doubt; 17), for which, at Vasopressin V1a receptor [1], the affinity corresponds to a Ki of 0.04 nM.
Compound `COc1ccc(C[C@@H](NC(=O)Cc2ccc(N=[N+]=[N-])cc2)C(=O)N[C@@H](Cc2ccccc2)C(=O)N[C@@H](CCC(N)=O)C(=O)N[C@@H](CC(N)=O)C(=O)N[C@@H](CCCNC(=N)N)C(=O)N2CCC[C@H]2C(=O)N[C@@H](CCCNC(=N)N)C(=O)N[C@@H](Cc2ccc(O)cc2)C(N)=O)cc1` (stereo in doubt; 18) had an equilibrium dissociation constant (Kd) on Vasopressin V1a receptor [2] of 0.15 nM. Also, the Ki on Oxytocin receptor is 4.8 nM; on Vasopressin V2 receptor, 8 nM; at Vasopressin V1a receptor [3], 0.2 nM; on Vasopressin V1a receptor [1], 0.59 nM.
Regarding `COc1ccc(C[C@@H](NC(=O)Cc2cccc(N=[N+]=[N-])c2)C(=O)N[C@@H](Cc2ccccc2)C(=O)N[C@@H](CCC(N)=O)C(=O)N[C@@H](CC(N)=O)C(=O)N[C@@H](CCCNC(=N)N)C(=O)N2CCC[C@H]2C(=O)N[C@@H](CCCNC(=N)N)C(=O)N[C@@H](Cc2ccc(O)cc2)C(N)=O)cc1` (stereo in doubt; 19), the Ki was determined as 0.65 nM on Oxytocin receptor, 10 nM on Vasopressin V2 receptor, 0.24 nM on Vasopressin V1a receptor [3] and 1.1 nM on Vasopressin V1a receptor [1].
Take `COc1ccc(C[C@@H](NC(=O)CCc2ccc(N=[N+]=[N-])cc2)C(=O)N[C@@H](Cc2ccccc2)C(=O)N[C@@H](CCC(N)=O)C(=O)N[C@@H](CC(N)=O)C(=O)N[C@@H](CCCN=C(N)N)C(=O)N2CCC[C@H]2C(=O)N[C@@H](CCCN=C(N)N)C(=O)N[C@@H](Cc2ccc(O)cc2)C(N)=O)cc1` (stereo in doubt; 20): at Vasopressin V1a receptor [2], binding was put at a Kd of 0.19 nM. Moreover, the Ki on Oxytocin receptor was 37.7 nM; on Vasopressin V2 receptor it was 1.6 nM; on Vasopressin V1a receptor [3], 0.11 nM; on Vasopressin V1a receptor [1] it was 0.47 nM.
On the same counts, the results for `COc1ccc(C[C@@H](NC(=O)CCc2cccc(N=[N+]=[N-])c2)C(=O)N[C@@H](Cc2ccccc2)C(=O)N[C@@H](CCC(N)=O)C(=O)N[C@@H](CC(N)=O)C(=O)N[C@@H](CCCNC(=N)N)C(=O)N2CCC[C@H]2C(=O)N[C@@H](CCCNC(=N)N)C(=O)N[C@@H](Cc2ccc(O)cc2)C(N)=O)cc1` (stereo in doubt; 21) are 0.054 nM, 1.4 nM, 16 nM, 0.13 nM and 0.27 nM.
`COc1ccc(C[C@@H](NC(=O)CCCc2ccc(N=[N+]=[N-])cc2)C(=O)N[C@@H](Cc2ccccc2)C(=O)N[C@@H](CCC(N)=O)C(=O)N[C@@H](CC(N)=O)C(=O)N[C@@H](CCCN=C(N)N)C(=O)N2CCC[C@H]2C(=O)N[C@@H](CCCN=C(N)N)C(=O)N[C@@H](Cc2ccc(O)cc2)C(N)=O)cc1` (stereo in doubt; 22) gave an inhibition constant Ki on Oxytocin receptor of 18 nM.
